Measured values from BindingDB's records for doi:10.1021/jm300345z (University of Copenhagen, 2012).

Experiments:
[1] = biological target: Excitatory amino acid transporter 1 (Homo sapiens, UniProt P43003); experiment: Inhibition of human EAAT1 expressed in HEK293 cells assessed as inhibition of 3[H]-D-Aspartate uptake after 6 mins by scintillation counting method
Method in brief: (§1)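 HEK293 cell lines expressing EAAT1, EAAT2 or EAAT3 were cultured and assayed for [³H]-D-aspartate uptake, following an earlier published protocol. Inhibition is reported as IC50 in μM, with pIC50 ± SEM.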

[2] = biological target: T1, Excitatory amino acid transporter 3 (Homo sapiens, UniProt P43005); experiment: Inhibition of human EAAT3 expressed in HEK293 cells assessed as inhibition of 3[H]-D-Aspartate uptake after 6 mins by scintillation counting method; method in brief: as §1
T1 sequence (P43005 whole entry): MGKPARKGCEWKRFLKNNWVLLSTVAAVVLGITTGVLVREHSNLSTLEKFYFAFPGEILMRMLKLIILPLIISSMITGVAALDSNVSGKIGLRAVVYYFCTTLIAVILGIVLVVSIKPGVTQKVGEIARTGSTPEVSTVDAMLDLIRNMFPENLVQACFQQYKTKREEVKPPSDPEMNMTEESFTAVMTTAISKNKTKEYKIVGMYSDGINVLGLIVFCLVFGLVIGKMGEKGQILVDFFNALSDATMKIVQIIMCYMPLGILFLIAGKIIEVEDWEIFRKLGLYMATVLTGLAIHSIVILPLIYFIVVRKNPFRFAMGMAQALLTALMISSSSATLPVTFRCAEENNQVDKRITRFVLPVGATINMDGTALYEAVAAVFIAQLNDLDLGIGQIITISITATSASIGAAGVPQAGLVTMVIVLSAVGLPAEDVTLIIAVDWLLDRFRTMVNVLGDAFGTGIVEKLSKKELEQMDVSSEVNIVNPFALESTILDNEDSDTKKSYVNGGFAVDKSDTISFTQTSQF

[3] = biological target: Excitatory amino acid transporter 2 (Homo sapiens, UniProt P43004); experiment: Inhibition of human EAAT2 expressed in HEK293 cells assessed as inhibition of 3[H]-D-Aspartate uptake after 6 mins by scintillation counting method; method in brief: as §1
Chain of Excitatory amino acid transporter 2 (P43004 whole entry): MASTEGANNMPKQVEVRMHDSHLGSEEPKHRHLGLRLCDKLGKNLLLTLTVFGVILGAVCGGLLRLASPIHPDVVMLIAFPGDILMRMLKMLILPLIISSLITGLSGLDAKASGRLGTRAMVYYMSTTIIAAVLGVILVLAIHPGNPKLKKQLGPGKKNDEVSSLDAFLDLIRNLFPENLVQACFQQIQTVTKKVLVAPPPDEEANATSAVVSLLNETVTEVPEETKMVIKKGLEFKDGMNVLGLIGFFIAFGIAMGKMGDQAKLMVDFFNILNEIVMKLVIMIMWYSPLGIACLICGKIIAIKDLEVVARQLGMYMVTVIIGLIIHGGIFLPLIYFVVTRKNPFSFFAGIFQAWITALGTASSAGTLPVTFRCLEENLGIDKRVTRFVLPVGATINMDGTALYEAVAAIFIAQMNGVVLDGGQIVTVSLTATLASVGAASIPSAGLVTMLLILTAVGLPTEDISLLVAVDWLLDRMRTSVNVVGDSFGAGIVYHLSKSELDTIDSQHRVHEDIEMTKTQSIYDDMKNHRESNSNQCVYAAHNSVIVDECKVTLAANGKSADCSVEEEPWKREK

Chain of Excitatory amino acid transporter 1 (P43003 whole entry): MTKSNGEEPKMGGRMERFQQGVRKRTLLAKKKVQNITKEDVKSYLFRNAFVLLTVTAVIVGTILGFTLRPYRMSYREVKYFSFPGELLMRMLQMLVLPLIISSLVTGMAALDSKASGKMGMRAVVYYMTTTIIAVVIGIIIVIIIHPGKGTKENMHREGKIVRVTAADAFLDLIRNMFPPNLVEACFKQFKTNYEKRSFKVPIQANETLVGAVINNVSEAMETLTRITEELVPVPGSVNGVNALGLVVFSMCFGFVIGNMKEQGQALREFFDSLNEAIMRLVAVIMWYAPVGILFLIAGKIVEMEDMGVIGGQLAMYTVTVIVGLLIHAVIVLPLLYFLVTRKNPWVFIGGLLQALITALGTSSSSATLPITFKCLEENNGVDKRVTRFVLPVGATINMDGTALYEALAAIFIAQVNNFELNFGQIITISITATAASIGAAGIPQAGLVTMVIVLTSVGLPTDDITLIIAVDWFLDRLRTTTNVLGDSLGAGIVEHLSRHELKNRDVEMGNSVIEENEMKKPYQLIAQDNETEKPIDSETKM

| SMILES | IC50 [1] [µM] | IC50 [2] [µM] | IC50 [3] [µM] |
| --- | --- | --- | --- |
| N#CC1C(=N)OC2=C(C(=O)CN(C(=O)c3ccccc3)C2)C1c1ccccc1 (configuration not stated) | > 100 | > 100 | > 100 |
| N#CC1C(=N)OC2=C(C(=O)CN(c3ccccc3)C2)C1c1ccccc1 (configuration not stated) | > 100 | > 100 | > 100 |
| CC1(C)C2=C(CC(c3ccccc3)CC2=O)OC(=N)C1C#N (configuration not stated) | > 300 | – | – |
